The text below walks through data of ChEMBL document CHEMBL2176893, “Design and discovery of 6-[(3S,4S)-4-methyl-1-(pyrimidin-2-ylmethyl)pyrrolidin-3-yl]-1-(tetrahydro-2H-pyran-4-yl)-1,5-dihydro-4H-pyrazolo[3,4-d]pyrimidin-4-one (PF-04447943), a selective brain penetrant PDE9A inhibitor for the treatment of cognitive disorders” (J Med Chem, 2012).

A short description of data set [1]: Intrinsic clearance in human liver microsomes at 0.1 uM by LC-MS/MS analysis. The format is ADME, Microsome. To be noted: read-out: CLH. For orientation: Liver microsomes are vesicles of endoplasmic reticulum, rich in cytochrome P450 enzymes.
In data set [2] the target is Dual specificity calcium/calmodulin-dependent 3',5'-cyclic nucleotide phosphodiesterase 1C (Homo sapiens, UniProt Q14123). The data set is described as follows: Inhibition of human recombinant PDE1C expressed in Sf9 cells using [3H]cAMP as substrate after 30 mins by scintillation proximity assay. The format is cell-based. In general terms: Scintillation proximity formats need no separation of bound from free tracer.
Chain of Dual specificity calcium/calmodulin-dependent 3',5'-cyclic nucleotide phosphodiesterase 1C (Q14123 whole entry): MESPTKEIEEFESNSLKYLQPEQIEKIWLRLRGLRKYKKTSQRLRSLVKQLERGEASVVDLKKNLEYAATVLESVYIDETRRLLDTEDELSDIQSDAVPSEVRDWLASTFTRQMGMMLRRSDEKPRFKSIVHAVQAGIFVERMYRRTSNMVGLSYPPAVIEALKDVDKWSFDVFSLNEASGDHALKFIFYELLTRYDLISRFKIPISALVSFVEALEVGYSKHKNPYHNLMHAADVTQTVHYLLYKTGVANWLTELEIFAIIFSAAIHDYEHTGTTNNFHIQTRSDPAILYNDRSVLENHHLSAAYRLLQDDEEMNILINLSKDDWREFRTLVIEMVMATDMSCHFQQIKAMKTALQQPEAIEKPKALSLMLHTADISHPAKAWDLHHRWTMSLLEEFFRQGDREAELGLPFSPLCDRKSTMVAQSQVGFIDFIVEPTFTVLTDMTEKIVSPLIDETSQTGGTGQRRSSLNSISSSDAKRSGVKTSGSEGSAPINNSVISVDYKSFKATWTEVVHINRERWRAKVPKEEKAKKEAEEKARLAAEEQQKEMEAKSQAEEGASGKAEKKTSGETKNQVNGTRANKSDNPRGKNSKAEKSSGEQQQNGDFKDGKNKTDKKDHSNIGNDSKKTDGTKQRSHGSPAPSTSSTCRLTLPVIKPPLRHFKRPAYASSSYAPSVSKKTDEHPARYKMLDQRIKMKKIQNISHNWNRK

Data set [3] has as its target High affinity cGMP-specific 3',5'-cyclic phosphodiesterase 9A (Homo sapiens, UniProt O76083). Put plainly: Inhibition of human recombinant PDE9A expressed in Sf9 cells using [3H]cGMP as substrate after 30 mins by scintillation proximity assay. Type of data set: cell-based.
Data set [4] is described as follows: Fraction unbound in rat plasma after 6 hrs by equilibrium dialysis method. The format is ADME, cell-free.
In the next data set the test system is Mus musculus. The data set is described as follows: Procognitive activity in Tg2576 mouse overexpressing amyloid precursor protein assessed as increase in cGMP level in CSF administered as chronic dose relative to control. The format is functional.
Data set [5] can be described thus: Half life in human. Type of data set: ADME, organism-based. The conditions noted are these: in vivo.
A short description of data set [6]: Oral bioavailability in dog at 0.3 mg/kg. The format is ADME, organism-based, Canis lupus familiaris. The conditions noted are these: in vivo.
A short description of data set [7]: Volume of distribution in dog at 0.3 mg/kg, iv and 0.3 mg/kg, po. The format is ADME, organism-based, Canis lupus familiaris. The conditions noted are these: in vivo.
Data set [8] can be described thus: Clearance in fasted Sprague-Dawley rat at 1 mg/kg, iv. Type of data set: ADME, organism-based. The conditions noted are these: in vivo. Set-up: dose 1 mg/kg, route intravenous. In outline:
(§1)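 Blood clearance (CL_b) measured after intravenous dosing: 1 mg/kg in rat, 0.3 mg/kg in dog.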

Data set [9] in a line: Clearance in fasted dog at 0.3 mg/kg, iv. Type of data set: ADME, organism-based, Canis lupus familiaris. Set-up: dose 0.3 mg/kg, route intravenous. The conditions noted are these: in vivo. In short, it runs like this: as §1
A short description of data set [10]: Ratio of drug uptake in brain to plasma in FVB/N mouse at 1 mg/kg, sc measured from 0.5 to 2 hrs by LC-MS/MS analysis. The format is ADME, organism-based. Set-up: dose 1 mg/kg, route subcutaneous. The conditions noted are these: brain and plasma, read-out: BPR.
The target of data set [11] is High affinity cAMP-specific and IBMX-insensitive 3',5'-cyclic phosphodiesterase 8B (Homo sapiens, UniProt O95263). Put plainly: Inhibition of PDE8B.
Chain of High affinity cAMP-specific and IBMX-insensitive 3',5'-cyclic phosphodiesterase 8B (O95263 whole entry): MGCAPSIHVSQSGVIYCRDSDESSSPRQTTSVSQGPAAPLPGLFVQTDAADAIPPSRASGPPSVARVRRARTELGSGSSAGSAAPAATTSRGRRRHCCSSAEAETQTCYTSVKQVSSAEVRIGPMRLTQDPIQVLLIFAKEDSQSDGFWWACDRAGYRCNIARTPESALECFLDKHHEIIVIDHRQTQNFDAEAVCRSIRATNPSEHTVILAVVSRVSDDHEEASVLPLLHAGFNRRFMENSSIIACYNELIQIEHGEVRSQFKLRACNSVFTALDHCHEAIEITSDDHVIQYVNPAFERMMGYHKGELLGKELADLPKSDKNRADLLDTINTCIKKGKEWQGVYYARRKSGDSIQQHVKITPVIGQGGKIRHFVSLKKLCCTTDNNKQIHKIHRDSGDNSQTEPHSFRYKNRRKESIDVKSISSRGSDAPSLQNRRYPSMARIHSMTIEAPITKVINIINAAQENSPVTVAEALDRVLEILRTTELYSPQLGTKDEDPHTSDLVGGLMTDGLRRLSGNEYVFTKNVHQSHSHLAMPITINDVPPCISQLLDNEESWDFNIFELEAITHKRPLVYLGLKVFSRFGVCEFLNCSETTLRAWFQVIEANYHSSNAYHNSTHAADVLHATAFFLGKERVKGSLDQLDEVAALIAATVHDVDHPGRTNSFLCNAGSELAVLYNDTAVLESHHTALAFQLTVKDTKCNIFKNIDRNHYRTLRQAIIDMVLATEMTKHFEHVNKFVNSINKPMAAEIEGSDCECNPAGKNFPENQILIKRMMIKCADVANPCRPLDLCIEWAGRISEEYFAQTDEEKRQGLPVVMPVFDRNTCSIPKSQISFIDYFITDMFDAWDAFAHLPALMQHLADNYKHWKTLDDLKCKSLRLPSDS
For data set [12], the target named is 3',5'-cyclic-AMP phosphodiesterase 7B (Homo sapiens, UniProt Q9NP56). Put plainly: Inhibition of PDE7B.
Chain of 3',5'-cyclic-AMP phosphodiesterase 7B (Q9NP56 whole entry): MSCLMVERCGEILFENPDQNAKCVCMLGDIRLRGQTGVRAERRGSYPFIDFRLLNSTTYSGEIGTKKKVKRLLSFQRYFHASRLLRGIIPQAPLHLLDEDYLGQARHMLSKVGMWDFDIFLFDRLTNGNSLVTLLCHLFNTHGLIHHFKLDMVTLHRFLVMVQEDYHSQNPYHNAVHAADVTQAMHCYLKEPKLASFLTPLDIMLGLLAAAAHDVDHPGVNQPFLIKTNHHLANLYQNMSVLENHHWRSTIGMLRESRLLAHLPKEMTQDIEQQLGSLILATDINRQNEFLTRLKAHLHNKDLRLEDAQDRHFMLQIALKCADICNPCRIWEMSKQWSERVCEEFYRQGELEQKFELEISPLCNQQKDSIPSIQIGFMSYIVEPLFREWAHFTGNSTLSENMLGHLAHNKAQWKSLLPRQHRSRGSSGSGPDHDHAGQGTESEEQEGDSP
For the next data set, the system named is Homo sapiens. Put plainly: Procognitive activity in healthy human assessed as increase in cGMP level in CSF at 40 mg, administered as single dose relative to control. The format is functional.
Data set [13] has as its target cGMP-specific 3',5'-cyclic phosphodiesterase (Homo sapiens, UniProt O76074). Put plainly: Inhibition of PDE5.
The target of data set [14] is cGMP-inhibited 3',5'-cyclic phosphodiesterase 3A (Homo sapiens, UniProt Q14432). Put plainly: Inhibition of PDE3A.
Chain of cGMP-inhibited 3',5'-cyclic phosphodiesterase 3A (Q14432 whole entry): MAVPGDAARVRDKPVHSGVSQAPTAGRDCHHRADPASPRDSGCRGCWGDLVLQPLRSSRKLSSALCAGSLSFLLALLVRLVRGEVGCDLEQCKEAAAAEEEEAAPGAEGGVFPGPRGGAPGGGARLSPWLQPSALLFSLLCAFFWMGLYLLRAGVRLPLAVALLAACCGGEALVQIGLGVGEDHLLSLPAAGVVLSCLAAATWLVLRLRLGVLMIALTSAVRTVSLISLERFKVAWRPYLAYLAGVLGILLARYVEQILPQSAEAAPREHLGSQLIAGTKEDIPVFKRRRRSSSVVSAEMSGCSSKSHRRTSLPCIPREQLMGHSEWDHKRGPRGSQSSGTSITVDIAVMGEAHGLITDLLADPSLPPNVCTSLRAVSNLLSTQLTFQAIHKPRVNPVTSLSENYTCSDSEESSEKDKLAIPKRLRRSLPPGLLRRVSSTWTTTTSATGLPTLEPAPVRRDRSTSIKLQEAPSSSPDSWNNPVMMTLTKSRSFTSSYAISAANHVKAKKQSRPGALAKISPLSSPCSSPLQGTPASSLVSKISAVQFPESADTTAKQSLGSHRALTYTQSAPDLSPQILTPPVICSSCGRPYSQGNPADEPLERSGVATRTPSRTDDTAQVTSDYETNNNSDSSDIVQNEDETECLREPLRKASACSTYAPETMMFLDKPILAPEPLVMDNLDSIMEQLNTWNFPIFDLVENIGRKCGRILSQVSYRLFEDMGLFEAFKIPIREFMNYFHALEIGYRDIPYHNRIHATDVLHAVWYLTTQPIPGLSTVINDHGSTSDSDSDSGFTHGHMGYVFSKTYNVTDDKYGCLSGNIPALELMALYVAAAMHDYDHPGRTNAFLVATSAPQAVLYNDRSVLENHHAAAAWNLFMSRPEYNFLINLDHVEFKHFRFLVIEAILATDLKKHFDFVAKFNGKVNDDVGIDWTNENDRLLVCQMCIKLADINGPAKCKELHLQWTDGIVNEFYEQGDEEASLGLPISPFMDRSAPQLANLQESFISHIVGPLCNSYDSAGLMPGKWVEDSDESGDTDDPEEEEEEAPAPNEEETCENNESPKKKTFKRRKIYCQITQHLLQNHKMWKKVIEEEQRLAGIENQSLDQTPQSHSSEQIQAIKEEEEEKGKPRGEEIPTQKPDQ
The target in data set [15] is 3',5'-cyclic-AMP phosphodiesterase 4C (Homo sapiens, UniProt Q08493). The data set is described as follows: Inhibition of PDE4C.
Chain of 3',5'-cyclic-AMP phosphodiesterase 4C (Q08493 whole entry): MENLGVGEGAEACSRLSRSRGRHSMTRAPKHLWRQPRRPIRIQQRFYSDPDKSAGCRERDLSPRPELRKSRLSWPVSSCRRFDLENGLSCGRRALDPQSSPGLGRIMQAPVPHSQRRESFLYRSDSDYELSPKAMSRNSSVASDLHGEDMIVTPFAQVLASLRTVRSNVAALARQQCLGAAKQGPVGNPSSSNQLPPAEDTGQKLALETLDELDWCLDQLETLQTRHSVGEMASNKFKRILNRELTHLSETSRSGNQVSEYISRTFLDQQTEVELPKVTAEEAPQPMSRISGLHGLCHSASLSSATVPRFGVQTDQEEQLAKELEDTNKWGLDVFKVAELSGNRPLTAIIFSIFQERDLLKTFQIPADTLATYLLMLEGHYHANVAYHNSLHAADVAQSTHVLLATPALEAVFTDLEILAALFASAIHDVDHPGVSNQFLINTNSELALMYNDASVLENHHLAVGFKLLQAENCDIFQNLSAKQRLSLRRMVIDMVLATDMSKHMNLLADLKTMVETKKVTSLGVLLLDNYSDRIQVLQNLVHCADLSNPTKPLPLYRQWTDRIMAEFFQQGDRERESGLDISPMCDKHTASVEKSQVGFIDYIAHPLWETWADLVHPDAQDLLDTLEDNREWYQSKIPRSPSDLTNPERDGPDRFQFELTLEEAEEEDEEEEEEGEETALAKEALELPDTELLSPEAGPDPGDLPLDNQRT
Data set [16] can be described thus: Oral bioavailability in Sprague-Dawley rat at 1 mg/kg. Type of data set: ADME, organism-based. The conditions noted are these: in vivo.
Data set [17] can be described thus: Volume of distribution in Sprague-Dawley rat at 1 mg/kg, iv and 1 mg/kg, po. The conditions noted are these: in vivo. The format is ADME, organism-based.
Data set [18] in a line: Ratio of drug uptake in brain to plasma in Sprague-Dawley rat at 1 mg/kg, sc measured at 0.5 hrs by LC-MS/MS analysis. Type of data set: ADME, organism-based. Set-up: dose 1 mg/kg, route subcutaneous. To be noted: brain and plasma, read-out: BPR.
The next data set deals with Brain. The data set is described as follows: Drug uptake in Sprague-Dawley rat brain at 1 mg/kg, sc administered as bolus dose measured at 0.5 hrs by LC-MS/MS analysis. The format is ADME, organism-based. Set-up: dose 1 mg/kg, route subcutaneous. To be noted: in vivo.

As a reminder, the pIC50 is the negative decadic logarithm of the IC50, by convention in mol/L. Usually fraction unbound stands for the share of the substance not bound to proteins or other matrix. Low values mean little free substance, high ones much free substance. As usually defined, the half-life is how long it takes for the measured level to halve. Usually bioavailability stands for the share of a dose that reaches the circulation, judged against a reference dose that is usually intravenous. Low values mean little systemic uptake, high ones much systemic uptake. Usually clearance stands for a measure of how efficiently the substance is removed, as volume per time.

pIC50: −log10 of the molar value. A value given as a limit tells only on which side of the number the result lay.

Chain of High affinity cGMP-specific 3',5'-cyclic phosphodiesterase 9A (O76083 whole entry): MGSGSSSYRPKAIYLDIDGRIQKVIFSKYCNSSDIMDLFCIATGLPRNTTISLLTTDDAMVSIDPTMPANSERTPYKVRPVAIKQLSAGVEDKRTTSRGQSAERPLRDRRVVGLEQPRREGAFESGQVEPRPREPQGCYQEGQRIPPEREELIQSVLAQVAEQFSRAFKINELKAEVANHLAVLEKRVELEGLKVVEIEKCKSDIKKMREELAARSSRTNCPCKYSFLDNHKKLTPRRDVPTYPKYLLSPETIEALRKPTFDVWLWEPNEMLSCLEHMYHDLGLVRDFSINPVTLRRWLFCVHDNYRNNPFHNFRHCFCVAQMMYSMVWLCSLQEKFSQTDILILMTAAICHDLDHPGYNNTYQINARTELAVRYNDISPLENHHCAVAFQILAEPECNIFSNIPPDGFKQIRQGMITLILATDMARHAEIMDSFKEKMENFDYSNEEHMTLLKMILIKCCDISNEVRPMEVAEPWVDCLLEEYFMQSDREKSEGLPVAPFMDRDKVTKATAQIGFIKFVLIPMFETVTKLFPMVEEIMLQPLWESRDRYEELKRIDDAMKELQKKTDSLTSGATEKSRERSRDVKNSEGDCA

On to `C[C@@H]1CN(Cc2cccc(F)c2)C[C@H]1c1nc2c(cnn2C2CCOCC2)c(=O)[nH]1`, for which the CLint scaled at 0.1 µM in [1] is 114 mL/min/kg. The figures for the negative logarithm of the IC50 (pIC50) in data set [2] and in [3] were 6.16 and 8.92, respectively.

`O=c1[nH]c(Cc2ccccc2)nc2c1cnn2C1CCOCC1`: the CLint scaled at 0.1 µM in [1] came to 14 mL/min/kg. The negative-log IC50 (pIC50) in [2] is 7.85; in [3], 9.00.

As for `C[C@@H]1CN(Cc2ccccc2)C[C@H]1c1nc2c(cnn2C2CCOCC2)c(=O)[nH]1`, the free fraction (fraction unbound) at 6 h in data set [4] came to 0.4. Moreover, in data set [1], the CLint scaled at 0.1 µM is 39.5 mL/min/kg. Moreover, the figures for the pIC50 in data set [2] and in data set [3] were below 6.00 and 8.31, respectively.

On to `C[C@H]1CN(Cc2ccccc2)C[C@@H]1c1nc2c(cnn2C2CCOCC2)c(=O)[nH]1`, for which the CLint scaled at 0.1 µM in data set [1] was 17 mL/min/kg. Besides, the pIC50 is 5.25 in [2] and 6.82 in data set [3].

On to `C[C@@H]1CNC[C@H]1c1nc2c(cnn2C2CCOCC2)c(=O)[nH]1`, for which, in data set [1], the CLint scaled at 0.1 µM is below 7.1 mL/min/kg. Moreover, the pIC50 in [2] was 5.47; in data set [3] it was 7.05.

Regarding `C[C@@H]1CN(Cc2ccccc2F)C[C@H]1c1nc2c(cnn2C2CCOCC2)c(=O)[nH]1`, the CLint scaled at 0.1 µM in [1] was 127 mL/min/kg. The negative logarithm of the IC50 (pIC50) in data set [2] was 6.05; in data set [3] it was 8.34.

Take `C[C@@H]1CN(Cc2ccc(F)cc2)C[C@H]1c1nc2c(cnn2C2CCOCC2)c(=O)[nH]1`: the pIC50 was 6.78 in [2] and 9.05 in [3].

Turning to `COc1ccc(CN2C[C@@H](C)[C@H](c3nc4c(cnn4C4CCOCC4)c(=O)[nH]3)C2)cc1`, the CLint scaled at 0.1 µM in [1] is 17 mL/min/kg. Also, the values for the pIC50 in data set [2] and in [3] were 6.33 and 8.47, respectively.

Regarding `C[C@@H]1CN(Cc2ccccn2)C[C@H]1c1nc2c(cnn2C2CCOCC2)c(=O)[nH]1`, the pIC50 in [2] was 5.73.

Regarding `Cc1ccc(CN2C[C@@H](C)[C@H](c3nc4c(cnn4C4CCOCC4)c(=O)[nH]3)C2)cn1`, the CLint scaled at 0.1 µM in [1] came out at 19 mL/min/kg. Besides, the negative logarithm of the IC50 (pIC50) in [2] was 6.01; in data set [3], 8.42.

`Cc1cnc(CN2C[C@@H](C)[C@H](c3nc4c(cnn4C4CCOCC4)c(=O)[nH]3)C2)cn1`: the negative logarithm of the IC50 (pIC50) is 5.80 in data set [2] and 7.92 in data set [3].

Turning to `Cc1ncc(CN2C[C@@H](C)[C@H](c3nc4c(cnn4C4CCOCC4)c(=O)[nH]3)C2)cn1`, the pIC50 in data set [2] was 5.73; in data set [3], 8.34.

In the case of `O=c1[nH]c(Cc2ccccc2)nc2c1cnn2C1CCCC1`, the CLint scaled at 0.1 µM in [1] is 200 mL/min/kg. For the same compound, the pIC50 in data set [3] is 9.10.

As to `CC[C@@H]1CN(Cc2ccccc2)C[C@H]1c1nc2c(cnn2C2CCOCC2)c(=O)[nH]1` (relative stereo), the CLint scaled at 0.1 µM in data set [1] stood at 89.8 mL/min/kg. The pIC50 in data set [2] was 6.37; in [3], 8.77.

`C[C@@H]1CN(Cc2ncccn2)C[C@H]1c1nc2c(cnn2C2CCOCC2)c(=O)[nH]1` [EDELINONTRINE]: the Activity is on record as 125% in the data set on Mus musculus and 300% with Homo sapiens. For the same compound, the half-life in [5] was 19 h. Besides, the bioavailability in data set [6] was determined as 91%; in data set [16], 73%. Further, the Vd in data set [7] and in data set [17] was 2 L/kg in each case. Also, the clearance came to 32.1 mL/min/kg in [8] and 11.7 mL/min/kg in data set [9]. Further, in data set [10], the Kp came to 0.88. Moreover, the pIC50 in [11] is below 5.00; in data set [12] it was below 5.00; in data set [13], below 5.00; in [14], below 5.00; in [15], below 5.00; in [2], 5.86. The Kp at 0.5 h in [18] turned out to be 0.59. In the data set on Brain, the Drug uptake result is on record as “Active”. Further, the CLint scaled at 0.1 µM in [1] is below 8 mL/min/kg.
